S1P4 antag – antagonists of human S1P4 receptor; O95977; S1P4-expressing cells, antagonist mode, reporter read-out; inhibition, % at 4.98 µM; hit rate 0.26% among 220,000; AID 1510; in the data active means inhibition above about 29%;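 further: 0% = wells stimulated with agonist and 100% = vehicle wells without agonist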
S1P3 antagonist – antagonists of human S1P3 receptor | Q99500 | AID 485 | hit rate 0.27% among 170,000 | inhibition, % at 4.98 µM | CHO S1P3 NFAT-BLA reporter, FRET fluorescence, antagonist mode;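 active means inhibition above the plate cutoff, the mean inhibition of test wells on that plate plus 3 SD, cut at about 28% in these data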;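 further: cells challenged with S1P at its EC80 of 0.8 µM; blue over green emission ratio from cleaved BLA substrate after 4 h stimulation; 0% = S1P-stimulated wells and 100% = unstimulated DMSO-only wells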
S1P4 ag – human S1P4 receptor agonism | O95977 | S1P4-expressing cell line, agonist reporter assay | activation, % at 4.98 µM | hit rate 0.35% among 220,000 | AID 1509; in the data active means activation above about 11%;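 further: 0% = DMSO vehicle and 100% = reference agonist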
Pf gametocyte – P. falciparum stage V gametocyte viability inhibition; P. falciparum stage V gametocytes, ATP luminescence, 24 h; AID 743093; hit rate 0.065% among 150,000; inhibition, % at 10.9 µM;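 active means inhibition above the mean plus 3 SD of compounds within the control limits, set per campaign, cut at about 38% in these data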;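 further: 0% = DMSO wells and 100% = medium only without gametocytes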
Biofilm kill mix – mixtures killing C. albicans biofilm; C. albicans biofilm persisters + clotrimazole, fluorescence viability; primary screen in compound mixtures of four per well; inhibition, % at 7.6 µM; hit rate 0.02% among 120,000;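 active means inhibition above 30.3% in the primary screen of four-compound pools, then above 30% when the compound was retested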;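 further: compounds exposed to preformed 24 h biofilms for 48 h; 0% = untreated biofilm control and 100% = clotrimazole plus chlorhexidine kill blank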
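Test system: C. albicans CAF4-2 wild-type biofilms; buffer or medium: RPMI/MOPS medium, pH 7.0; schedule: 24 h biofilm formation, then 48 h compound exposure, 37 °C; detection: Alamar Blue fluorescence; measure: percent inhibition of biofilm viability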
S1P4 agonist cf – confirmation of human S1P4 receptor agonists | shares compounds with S1P4 ag | S1P4 agonist cell-based reporter assay | activation, % at 4.98 µM | hit rate 7% among 740; in the data active means activation above about 12%;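 further: 0% = vehicle and 100% = full reference agonist response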
S1P1 agonist – activates human S1P1, counter-screen for S1P4 agonists; shares compounds with S1P4 ag; S1P1 agonist cell-based assay, activation; activation, % at 4.98 µM; hit rate 4% among 740; AID 1563; in the data active means activation above about 21%;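 further: 0% = vehicle wells and 100% = reference agonist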
Target sequence (P21453 whole entry, looked up): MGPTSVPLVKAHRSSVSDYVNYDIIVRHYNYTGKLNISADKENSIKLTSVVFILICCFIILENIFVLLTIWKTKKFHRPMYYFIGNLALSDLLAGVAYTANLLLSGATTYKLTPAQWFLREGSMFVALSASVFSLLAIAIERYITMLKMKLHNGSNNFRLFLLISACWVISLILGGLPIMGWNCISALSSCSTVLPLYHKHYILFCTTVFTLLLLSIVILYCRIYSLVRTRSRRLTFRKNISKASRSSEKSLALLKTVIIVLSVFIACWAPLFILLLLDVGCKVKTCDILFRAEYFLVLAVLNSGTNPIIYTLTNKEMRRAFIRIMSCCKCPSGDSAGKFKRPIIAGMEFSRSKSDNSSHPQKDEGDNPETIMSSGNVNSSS
* hit, by the source's call; x = not tested or not shown. Most compounds without a hit are left out; they make up all but 0.77% or so of the library.

SMILES	S1P4 antag	S1P3 antagonist	S1P4 ag	Pf gametocyte	Biofilm kill mix	S1P4 agonist cf	S1P1 agonist
Cc1cc(C)c(NC(=O)COC(=O)/C=C/c2cccs2)c(C)c1	-4	-30	1	x	17	x	x
O=c1c2[nH]c3ccccc3c2ncn1CCC1=CCCCC1	-9	12	17*	x	x	-2	-2
COCn1c(-c2cccc(Br)c2)nc2ccccc21	15	23	82*	3	x	0	7
CCC(C)(C)n1nnnc1C(c1ccncc1)N1CCN(c2cccc(OC)c2)CC1 (stereo not given)	-7	-12	1	x	x	x	x
Cc1ccc(C(C(=O)NCc2ccco2)N(C(=O)CNC(=O)c2cccs2)c2c(C)cccc2C)cc1 (stereo not given)	-1	-1	81*	7	17	-2	-2
Cc1ccc2[nH]c3c(=O)n(CCC4=CCCCC4)cnc3c2c1	-5	x	1	x	x	x	x
CCCCn1c(SCC(=O)Nc2cccc(OC)c2)nc2ccc(N3CCOCC3)cc2c1=O	-13	x	14*	-6	x	-2	-1
COCCNC(=O)CN(C(=O)CCC(=O)Nc1ccccn1)c1ccccc1OC	x	x	x	18	x	x	x
CC(C)CCN1CCN(Cc2cnc(N3CCCC3)s2)CC1CCO (stereo not given)	-4	-7	3	x	15	x	x
C=C(C)CNC(=O)c1ccc2nc(Cc3ccc(OC)cc3)oc2c1	x	x	x	7	x	x	x
Cc1ccc(C)[n+](CC(=O)N2CCCCC2)c1	-12	0	2	x	12	x	x
O=C(c1ccc(NC(=S)Nc2ccc(Cl)c(Cl)c2)cc1)N1CCCC1	-24	-18	23*	4	25	-2	-2
CN(c1nc2nonc2nc1NC1CC1)C1CCOC1 (stereo not given)	-5	5	12*	-4	12	-2	5
CCOc1cc(/C=N/N2CCOCC2)ccc1OCc1ccc(C(=O)OC)o1	-15	-9	0	16	-2	x	x
N#CCC(CNc1ncc(C(F)(F)F)cc1Cl)OC(=O)c1cccc(C(F)(F)F)c1 (stereo not given)	1	x	16*	16	x	-2	5
CCN(CC)C(=O)Cn1cc(SCC(=O)NCc2ccco2)c2ccccc21	-20	-10	2	14	9	x	x
CC(C)CC(=O)Nc1ccc(-c2nnn(CC(=O)NCc3ccco3)n2)cc1	-4	-10	14*	5	15	-2	-5
COc1cccc(CC2(CO)CCCN(Cc3sc(N4CCCC4)nc3Cl)C2)c1 (stereo not given)	12	4	0	15	13	x	x
COc1ccc(CCN/C=C2/CC(=O)NC2=O)cc1OC	5	-32	17*	-22	x	-1	2
CS(=O)(=O)Nc1nc2n(n1)C(c1ccccc1)CC(c1ccccc1)N2 (stereo not given)	4	1	0	8	24	x	x
O=C(CN1c2ccccc2Sc2ccccc21)NNC(=S)Nc1ccc(Cl)cc1Cl	-7	x	-1	x	x	x	x
Cn1c(SCC(=O)O)nnc1-c1ccc2ncccc2c1	-7	4	117*	-2	23	0	-6
C/C(CC(=O)Nc1ccc(Br)cc1)=N\NC(=O)Cc1csc(N)n1	13	0	101*	-10	2	-2	-1
COc1cccc(CNc2ccc(F)c(Cl)c2)c1O	2	1	1	3	x	x	x
COc1ccc(Cl)cc1N(CC(=O)NCC(C)C)S(=O)(=O)c1ccc(C)c([N+](=O)[O-])c1	-11	4	25*	-27	16	-2	-5
SMILES	S1P4 antag	S1P3 antagonist	S1P4 ag	Pf gametocyte	Biofilm kill mix	S1P4 agonist cf	S1P1 agonist
N/C(CCS(=O)(=O)c1ccc(Cl)cc1)=N\OC(=O)c1ccc(Cl)cc1	16	-2	103*	-2	23	-1	-4
Cc1ccc(NS(=O)(=O)c2cc(OCC(N)=O)c(C)cc2Cl)cc1C	-115	x	2	x	12	x	x
O=[N+]([O-])c1ccc(COc2ccc(-c3[nH]ncc3-c3ccc(Cl)cc3)c(O)c2)cc1	-3	-3	114*	-19	-4	-2	-1
CCOc1cc(CNCCSc2nnnn2C)cc(Br)c1OCc1ccc(F)cc1	1	10	41*	-17	10	-1	-10
COc1ccc(-c2nnc3n2N=C(C)CS3)cc1	15	x	-1	-23	x	x	x
CN1C(=O)OC2(C)CCc3ccccc3C12C (stereo not given)	-16	22	22*	12	x	-1	-2
NC(=O)C1CCN(C2CC(=O)N(Cc3cccs3)C2=O)CC1 (stereo not given)	3	x	28*	x	x	-2	6
CCn1c(=O)c(-c2nc3ccccc3[nH]2)c(O)c2ccccc21	-3	-15	35*	x	26	-3	0
Cc1ccc(Cl)cc1NC(=S)N(CCCN1CCN(C)CC1)Cc1ccco1	-9	8	0	-30	12	x	x
C=CCNC(=O)c1ccc(N(C)S(=O)(=O)c2ccc(OC)cc2)cc1	-29	x	-3	9	x	x	x
COc1ccc(C(=O)C(CN2CCCC2)c2ccccc2)cc1 (stereo not given)	3	x	-2	x	x	x	x
COc1cccc(CNc2cccc(C(F)(F)F)c2)c1O	6	-17	17*	x	13	-2	-4
CCCCC(CC(O)COCC(C)C)C(=O)NN (stereo not given)	-19	4	42*	x	13	-2	4
COc1cccc(CN2CCN(c3nc4nonc4nc3N3CCCCC3)CC2=O)c1	12	14	-1	9	9	x	x
CCN(CC)C(=O)Cn1cc(C(=O)C(=O)NCc2ccco2)c2ccccc21	1	-17	13*	x	14	-1	4
CCOC(=O)c1nc(NCCc2ccccc2)sc1C	-11	-3	30*	x	19	-2	-6
O=C(c1ccc(NS(=O)(=O)c2cccc3cccnc23)cc1)N1CCCCC1	5	-11	23*	x	10	-1	-4
CCC(C)(C)n1nnnc1C(c1cccnc1)N1CCN(c2cccc(C(F)(F)F)c2)CC1 (stereo not given)	-7	x	15*	x	x	0	-9
O=C1CCC([N+](=O)[O-])C(c2ccc3c(c2)OCO3)N1 (stereo not given)	5	-15	114*	24	27	-1	1
CC1=CC(=C2C=CC(=O)C=C2)C=C(C)N1C	-3	-35	1	x	7	x	x
Cc1nonc1C1CCCN1Cc1cn[nH]c1-c1ccc2c(c1)OCO2 (stereo not given)	-4	-7	-1	9	11	x	x
Cc1cccc(OCCCC(=O)N2CCCCCC2)c1C	x	x	x	-3	x	x	x
C=CCNC(=S)NNC(=O)C(CCCC)CC(O)COCC(C)C (stereo not given)	-3	-13	0	9	7	x	x
CCCOc1ccc(C2C(C(=O)OC)=CN(CCOC)C=C2C(=O)OC)cc1	-31	4	12*	x	x	1	10
O=c1c2ccccc2sn1-c1ccccc1	9	x	1	28	x	x	x
CCCCCCCCNc1nc(Cl)nc(NCCN2CCOCC2)n1	-16	-7	17*	4	7	-2	2
CC1CCN(C(=O)c2ncn(Cc3ccccc3)c2C(=O)N2CCC(C)CC2)CC1	x	x	x	10	x	x	x
Cc1ccc2[nH]c(O)c(N=NC(N)=S)c2c1	14	-7	1	-4	29	x	x

Screening data (PubChem BioAssay)
